The subject of data set [1] is ARPE-19. The data set is described as follows: Cytotoxicity against human ARPE19 cells measured after 96 hrs by MTT assay. Type of data set: cell-based. The following applies: ARPE-19, 96 h. Summed up:
(§1)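 Cells kept in DMEM or RPMI 1640 with 10% FBS and 5% penicillin-streptomycin at 37 °C, 5% CO2, seeded at 1 x 10⁴ cells/mL and left 24 h to adhere. Compounds or vehicle added over a concentration range for 96 h, then MTT 4 h; formazan dissolved in DMSO, absorbance read at 540 nm relative to control. IC50 given as mean ± SD of three independent experiments in duplicate.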

The nature of data set [2]: Antiproliferative activity against cisplatin-resistant human A2780/CP70 cells measured after 96 hrs by MTT assay. Type of data set: functional. The following applies: A2780/CP70, 96 h. Summed up: as §1
The nature of data set [3]: Selectivity index, ratio of IC50 for human ARPE19 cells to IC50 for cisplatin-resistant human A2780/CP70 cells. The data set is classed as toxicity. The note with it: ARPE19 cells versus cisplatin-resistant A2780/CP70 cells, read-out: Ratio IC50.
In data set [4] the test system is A2780. The data set is described as follows: Antiproliferative activity against cisplatin-sensitive human A2780 cells measured after 96 hrs by MTT assay. Type of data set: functional, cell-based. The following applies: A2780, 96 h. Summed up: as §1
Data set [5] in a line: Selectivity index, ratio of IC50 for human ARPE19 cells to IC50 for cisplatin-sensitive human A2780 cells. The following applies: ARPE19 cells versus cisplatin-sensitive A2780 cells, read-out: Ratio IC50. Type of data set: toxicity.

Molecules are shown by their SMILES.

For `CC1=C(CO)C(=O)O[C@@H]([C@@H](C)[C@H]2CC[C@H]3[C@@H]4C[C@H]5O[C@]56[C@@H](O)C=CC(=O)[C@]6(C)[C@H]4CC[C@]23C)C1` [WITHAFERIN A], the values for the IC50 in data set [1], in data set [2] and in data set [4] were 37 nM, 32 nM and 32.7 nM, respectively. Also, the selectivity ratio is 1.2 in data set [3] and 1.1 in data set [5].

On to `CC1=C(CO)C(=O)O[C@@H]([C@@H](C)[C@H]2CC[C@H]3[C@@H]4C[C@H]5O[C@]56C(=O)C=CC(=O)[C@]6(C)[C@H]4CC[C@]23C)C1`, for which the figures for the IC50 in data set [1], in data set [2] and in data set [4] were 32 nM, below 1 nM and 7.3 nM, respectively. In addition, the values for the selectivity ratio in data set [3] and in data set [5] were above 32 and 4.3, respectively.

For the compound `CC1=C(CO[Si](C)(C)C(C)C)C(=O)O[C@@H]([C@@H](C)[C@H]2CC[C@H]3[C@@H]4C[C@H]5O[C@]56[C@@H](O)C=CC(=O)[C@]6(C)[C@H]4CC[C@]23C)C1`, the IC50 in data set [1] worked out at 6500 nM; in data set [2], 35 nM; in data set [4] it was 34 nM. For the same compound, the selectivity ratio in data set [3] is 186; in data set [5], 191.

With `CC1=C(CO[Si](C(C)C)(C(C)C)C(C)C)C(=O)O[C@@H]([C@@H](C)[C@H]2CC[C@H]3[C@@H]4C[C@H]5O[C@]56[C@@H](O)C=CC(=O)[C@]6(C)[C@H]4CC[C@]23C)C1`, the IC50 was found to be 62 nM in data set [1], 62 nM in data set [2] and 30 nM in data set [4]. Further, the selectivity ratio came to 1 in data set [3] and 2.1 in data set [5].

With `CC1=C(CO)C(=O)O[C@@H]([C@@H](C)[C@H]2CC[C@H]3[C@@H]4C[C@H]5O[C@]56[C@@H](O[Si](C)(C)C(C)C)C=CC(=O)[C@]6(C)[C@H]4CC[C@]23C)C1`, the IC50 in data set [1] was 310 nM; in data set [2] it was 23 nM; in data set [4], 34 nM. Moreover, the values for the selectivity ratio in data set [3] and in data set [5] were 13.5 and 9.1, respectively.

As for `CC1=C(CO[Si](C)(C)C(C)C)C(=O)O[C@@H]([C@@H](C)[C@H]2CC[C@H]3[C@@H]4C[C@H]5O[C@]56[C@@H](O)[C@@H](n5ccnc5)CC(=O)[C@]6(C)[C@H]4CC[C@]23C)C1`, the IC50 in data set [1] was determined as 52 nM; in data set [2] it was 19 nM; in data set [4], 20 nM. Moreover, the selectivity ratio in data set [3] amounted to 2.7; in data set [5] it was 2.6.

`CC1=C(CO[Si](c2ccccc2)(c2ccccc2)C(C)(C)C)C(=O)O[C@@H]([C@@H](C)[C@H]2CC[C@H]3[C@@H]4C[C@H]5O[C@]56[C@@H](O)C=CC(=O)[C@]6(C)[C@H]4CC[C@]23C)C1`: the IC50 in data set [1] stood at 2300 nM; in data set [2], 29 nM; in data set [4] it was 46 nM. The selectivity ratio in data set [3] was found to be 79.1; in data set [5], 49.9.

In the case of `CC1=C(CO[Si](C)(C)C)C(=O)O[C@@H]([C@@H](C)[C@H]2CC[C@H]3[C@@H]4C[C@H]5O[C@]56C(=O)C=CC(=O)[C@]6(C)[C@H]4CC[C@]23C)C1`, the IC50 came to 820 nM in data set [1], 68.8 nM in data set [2] and 41 nM in data set [4]. The selectivity ratio in data set [3] came out at 11.9; in data set [5] it was 20.

As for `C=C[Si](C)(C)OCC1=C(C)C[C@H]([C@@H](C)[C@H]2CC[C@H]3[C@@H]4C[C@H]5O[C@]56[C@@H](O)C=CC(=O)[C@]6(C)[C@H]4CC[C@]23C)OC1=O`, the IC50 in data set [1] turned out to be 86 nM; in data set [2] it was 31 nM; in data set [4] it was 27 nM. Also, the selectivity ratio is 2.8 in data set [3] and 3.2 in data set [5].

On to `CC1=C(CO[Si](C)(C)c2ccccc2)C(=O)O[C@@H]([C@@H](C)[C@H]2CC[C@H]3[C@@H]4C[C@H]5O[C@]56[C@@H](O[Si](C)(C)c5ccccc5)C=CC(=O)[C@]6(C)[C@H]4CC[C@]23C)C1`, for which the IC50 in data set [1] is 309 nM; in data set [2] it was 29 nM; in data set [4], 2.9 nM. Also, the selectivity ratio in data set [3] amounted to 10.7; in data set [5], 107.

Take `CC[Si](CC)(CC)OCC1=C(C)C[C@H]([C@@H](C)[C@H]2CC[C@H]3[C@@H]4C[C@H]5O[C@]56[C@@H](O)C=CC(=O)[C@]6(C)[C@H]4CC[C@]23C)OC1=O`: the figures for the IC50 in data set [1], in data set [2] and in data set [4] were 30 nM, 12.8 nM and above 100 nM, respectively. For the same compound, in data set [3], the selectivity ratio was 2.3.

With `CCCCCCCC[Si](C)(C)OCC1=C(C)C[C@H]([C@@H](C)[C@H]2CC[C@H]3[C@@H]4C[C@H]5O[C@]56[C@@H](O[Si](C)(C)CCCCCCCC)C=CC(=O)[C@]6(C)[C@H]4CC[C@]23C)OC1=O`, the IC50 is 318 nM in data set [1], 24.9 nM in data set [2] and 1.5 nM in data set [4]. In addition, the selectivity ratio in data set [3] came out at 12.8; in data set [5] it was 212.

For the compound `CCCC[Si](CCCC)(CCCC)OCC1=C(C)C[C@H]([C@@H](C)[C@H]2CC[C@H]3[C@@H]4C[C@H]5O[C@]56[C@@H](O)C=CC(=O)[C@]6(C)[C@H]4CC[C@]23C)OC1=O`, the figures for the IC50 in data set [1], in data set [2] and in data set [4] were 260 nM, 22 nM and 27 nM, respectively. In addition, the selectivity ratio was found to be 11.8 in data set [3] and 9.6 in data set [5].

In the case of `CC1=C(CO[Si](C)(c2ccccc2)c2ccccc2)C(=O)O[C@@H]([C@@H](C)[C@H]2CC[C@H]3[C@@H]4C[C@H]5O[C@]56C(=O)C=CC(=O)[C@]6(C)[C@H]4CC[C@]23C)C1`, the IC50 was 2050 nM in data set [1], above 100 nM in data set [2] and 35 nM in data set [4]. For the same compound, in data set [5], the selectivity ratio turned out to be 58.6.

For `CC[Si](CC)(CC)OCC1=C(C)C[C@H]([C@@H](C)[C@H]2CC[C@H]3[C@@H]4C[C@H]5O[C@]56C(=O)C=CC(=O)[C@]6(C)[C@H]4CC[C@]23C)OC1=O`, the figures for the IC50 in data set [1], in data set [2] and in data set [4] were 1870 nM, 20 nM and 35 nM, respectively. Besides, the selectivity ratio in data set [3] amounted to 93.5; in data set [5], 53.5.

For `CCC[Si](CCC)(CCC)OCC1=C(C)C[C@H]([C@@H](C)[C@H]2CC[C@H]3[C@@H]4C[C@H]5O[C@]56C(=O)C=CC(=O)[C@]6(C)[C@H]4CC[C@]23C)OC1=O`, the results for the IC50 in data set [1], in data set [2] and in data set [4] were 1740 nM, 21 nM and 69 nM, respectively. The selectivity ratio in data set [3] turned out to be 82.9; in data set [5], 25.2.

On to `CC1=C(CO[Si](C)(C)C(C)C)C(=O)O[C@@H]([C@@H](C)[C@H]2CC[C@H]3[C@@H]4C[C@H]5O[C@]56C(=O)C=CC(=O)[C@]6(C)[C@H]4CC[C@]23C)C1`, for which the IC50 in data set [1] was 2140 nM; in data set [2] it was 34 nM; in data set [4] it was 43 nM. Further, the selectivity ratio in data set [3] turned out to be 62.9; in data set [5], 49.8.

As for `C=C[Si](C)(C)OCC1=C(C)C[C@H]([C@@H](C)[C@H]2CC[C@H]3[C@@H]4C[C@H]5O[C@]56[C@@H](O[Si](C)(C)C=C)C=CC(=O)[C@]6(C)[C@H]4CC[C@]23C)OC1=O`, the figures for the IC50 in data set [1], in data set [2] and in data set [4] were 92 nM, 27.5 nM and 33 nM, respectively. Also, the results for the selectivity ratio in data set [3] and in data set [5] were 3.4 and 2.8, respectively.

For the compound `CCC[Si](CCC)(CCC)OCC1=C(C)C[C@H]([C@@H](C)[C@H]2CC[C@H]3[C@@H]4C[C@H]5O[C@]56[C@@H](O)C=CC(=O)[C@]6(C)[C@H]4CC[C@]23C)OC1=O`, the IC50 in data set [1] was determined as 30 nM; in data set [2], 3.6 nM; in data set [4] it was 32 nM. The selectivity ratio came to 8.3 in data set [3] and 0.9 in data set [5].

In the case of `CCCCCCCC[Si](C)(C)OCC1=C(C)C[C@H]([C@@H](C)[C@H]2CC[C@H]3[C@@H]4C[C@H]5O[C@]56[C@@H](O)C=CC(=O)[C@]6(C)[C@H]4CC[C@]23C)OC1=O`, the IC50 in data set [1] stood at 32 nM; in data set [2] it was 33 nM; in data set [4], 10 nM. Also, the results for the selectivity ratio in data set [3] and in data set [5] were 1 and 3.2, respectively.

As to `CC1=C(CO[Si](C)(C)c2ccccc2)C(=O)O[C@@H]([C@@H](C)[C@H]2CC[C@H]3[C@@H]4C[C@H]5O[C@]56C(=O)C=CC(=O)[C@]6(C)[C@H]4CC[C@]23C)C1`, the IC50 was 2300 nM in data set [1], above 100 nM in data set [2] and 59 nM in data set [4]. Moreover, the selectivity ratio in data set [5] amounted to 39.1.

As to `CCCC[Si](CCCC)(CCCC)OCC1=C(C)C[C@H]([C@@H](C)[C@H]2CC[C@H]3[C@@H]4C[C@H]5O[C@]56C(=O)C=CC(=O)[C@]6(C)[C@H]4CC[C@]23C)OC1=O`, the IC50 is 617 nM in data set [1], above 100 nM in data set [2] and 53 nM in data set [4]. Moreover, in data set [5], the selectivity ratio came to 11.6.

The values are drawn from ChEMBL document CHEMBL4350962, “Expanding the Chemical Space of Withaferin A by Incorporating Silicon To Improve Its Clinical Potential on Human Ovarian Carcinoma Cells” (J Med Chem, 2019).
